Measurements reported in ChEMBL document CHEMBL1138614, “Synthesis and antibacterial activities of novel oxazolidinones having spiro[2,4]heptane moieties” (2009).
Values after ≈ are worked out from the molar mass of the structure shown.

How the values were obtained:
Type in all cases: functional
Staphylococcus aureus [1] = test: Antibacterial activity against Staphylococcus aureus C463 after 18 to 20 hrs by agar dilution method
How it was run: (§1)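 Agar dilution MIC on test agar. Bacteria grown overnight in tryptosoy broth, diluted in the same broth to about 10⁶ cells/mL, then applied with an inoculating device onto agar holding serial twofold dilutions of compound. Plates incubated at 37 °C for 18–20 h. MIC taken as the lowest concentration visibly inhibiting growth, in µg/ml.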

Staphylococcus = test: Antibacterial activity against Coagulase negative Staphylococcus after 18 to 20 hrs by agar dilution method
How it was run: (§2)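 Agar dilution: bacteria grown overnight in tryptosoy broth and diluted in the same broth to about 10⁶ cells/mL. A multipoint inoculating device spotted them onto test agar carrying serial twofold dilutions of compound. Plates were held at 37 °C for 18–20 h. MIC (µg/ml) was read as the lowest concentration giving visible inhibition of growth.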

Enterococcus faecalis [2] = test: Antibacterial activity against Enterococcus faecalis C474 after 18 to 20 hrs by agar dilution method; how it was run: as §2
Enterococcus faecium [3] = test: Antibacterial activity against Enterococcus faecium C803 after 18 to 20 hrs by agar dilution method; how it was run: as §1
Streptococcus pneumoniae = test: Antibacterial activity against Streptococcus pneumoniae C402 after 18 to 20 hrs by agar dilution method; how it was run: as §2
Streptococcus pyogenes = test: Antibacterial activity against Streptococcus pyogenes ATCC 8736 after 18 to 20 hrs by agar dilution method; how it was run: as §2
Streptococcus agalactiae = test: Antibacterial activity against Streptococcus agalactiae ATCC 2901 after 18 to 20 hrs by agar dilution method; how it was run: as §2
Haemophilus influenzae = test: Antibacterial activity against Haemophilus influenzae after 18 to 20 hrs by agar dilution method; how it was run: as §2
Staphylococcus aureus [4] = test: Antibacterial activity against methicillin-resistant Staphylococcus aureus after 18 to 20 hrs by agar dilution method; how it was run: as §1
Enterococcus faecalis [5] = test: Antibacterial activity against vancomycin-resistant Enterococcus faecalis after 18 to 20 hrs by agar dilution method; how it was run: as §1
Enterococcus faecium [6] = test: Antibacterial activity against vancomycin-resistant Enterococcus faecium after 18 to 20 hrs by agar dilution method; how it was run: as §1
Enterococcus [7] = test: Antibacterial activity against vancomycin-resistant Enterococcus 1 after 18 to 20 hrs by agar dilution method; how it was run: as §1
Enterococcus [8] = test: Antibacterial activity against vancomycin-resistant Enterococcus 2 after 18 to 20 hrs by agar dilution method; how it was run: as §1
Enterococcus [9] = test: Antibacterial activity against vancomycin-resistant Enterococcus 3 after 18 to 20 hrs by agar dilution method; how it was run: as §1
Enterococcus [10] = test: Antibacterial activity against vancomycin-resistant Enterococcus 4 after 18 to 20 hrs by agar dilution method; how it was run: as §1
Enterococcus [11] = test: Antibacterial activity against vancomycin-resistant Enterococcus 5 after 18 to 20 hrs by agar dilution method; how it was run: as §1
Enterococcus [12] = test: Antibacterial activity against vancomycin-resistant Enterococcus 6 after 18 to 20 hrs by agar dilution method; how it was run: as §1

| Compound | MIC (Staphylococcus aureus [1]) [µg/mL] | MIC (Staphylococcus) [µg/mL] | MIC (Enterococcus faecalis [2]) [µg/mL] | MIC (Enterococcus faecium [3]) [µg/mL] | MIC (Streptococcus pneumoniae) [µg/mL] | MIC (Streptococcus pyogenes) [µg/mL] | MIC (Streptococcus agalactiae) [µg/mL] | MIC (Haemophilus influenzae) [µg/mL] | MIC (Staphylococcus aureus [4]) [µg/mL] | MIC (Enterococcus faecalis [5]) [µg/mL] | MIC (Enterococcus faecium [6]) [µg/mL] | MIC (Enterococcus [7]) [µg/mL] | MIC (Enterococcus [8]) [µg/mL] | MIC (Enterococcus [9]) [µg/mL] | MIC (Enterococcus [10]) [µg/mL] | MIC (Enterococcus [11]) [µg/mL] | MIC (Enterococcus [12]) [µg/mL] |
| --- | --- | --- | --- | --- | --- | --- | --- | --- | --- | --- | --- | --- | --- | --- | --- | --- | --- |
| CC(=O)NC[C@H]1CN(c2ccc(N3C/C(=N\N)C4(CC4)C3)c(F)c2)C(=O)O1 | 25 (≈ 66.6 µM) | 12.5 (≈ 33.3 µM) | 25 (≈ 66.6 µM) | 25 (≈ 66.6 µM) | 25 (≈ 66.6 µM) | 12.5 (≈ 33.3 µM) | 25 (≈ 66.6 µM) | 25 (≈ 66.6 µM) | 25 (≈ 66.6 µM) | 50 (≈ 133 µM) | 25 (≈ 66.6 µM) | 12.5 (≈ 33.3 µM) | 25 (≈ 66.6 µM) | 12.5 (≈ 33.3 µM) | 25 (≈ 66.6 µM) | 12.5 (≈ 33.3 µM) | 25 (≈ 66.6 µM) |
| CO/N=C1\CN(c2ccc(N3C[C@H](CNC(C)=O)OC3=O)cc2F)CC12CC2 | 6.25 (≈ 16 µM) | 12.5 (≈ 32 µM) | 12.5 (≈ 32 µM) | 6.25 (≈ 16 µM) | 3.12 (≈ 7.99 µM) | 6.25 (≈ 16 µM) | 6.25 (≈ 16 µM) | 6.25 (≈ 16 µM) | 6.25 (≈ 16 µM) | 6.25 (≈ 16 µM) | 6.25 (≈ 16 µM) | 6.25 (≈ 16 µM) | 3.12 (≈ 7.99 µM) | 6.25 (≈ 16 µM) | 6.25 (≈ 16 µM) | 6.25 (≈ 16 µM) | 6.25 (≈ 16 µM) |
| CCCO/N=C1\CN(c2ccc(N3C[C@H](CNC(C)=O)OC3=O)cc2F)CC12CC2 | 25 (≈ 59.7 µM) | 12.5 (≈ 29.9 µM) | 25 (≈ 59.7 µM) | 12.5 (≈ 29.9 µM) | 12.5 (≈ 29.9 µM) | 12.5 (≈ 29.9 µM) | 12.5 (≈ 29.9 µM) | 25 (≈ 59.7 µM) | 12.5 (≈ 29.9 µM) | 25 (≈ 59.7 µM) | 12.5 (≈ 29.9 µM) | 12.5 (≈ 29.9 µM) | 12.5 (≈ 29.9 µM) | 12.5 (≈ 29.9 µM) | 12.5 (≈ 29.9 µM) | 12.5 (≈ 29.9 µM) | 12.5 (≈ 29.9 µM) |
| CCO/N=C1\CN(c2ccc(N3C[C@H](CNC(C)=O)OC3=O)cc2F)CC12CC2 | 12.5 (≈ 30.9 µM) | 12.5 (≈ 30.9 µM) | 25 (≈ 61.8 µM) | 12.5 (≈ 30.9 µM) | 12.5 (≈ 30.9 µM) | 12.5 (≈ 30.9 µM) | 12.5 (≈ 30.9 µM) | 12.5 (≈ 30.9 µM) | 12.5 (≈ 30.9 µM) | 12.5 (≈ 30.9 µM) | 12.5 (≈ 30.9 µM) | 12.5 (≈ 30.9 µM) | 6.25 (≈ 15.5 µM) | 6.25 (≈ 15.5 µM) | 12.5 (≈ 30.9 µM) | 6.25 (≈ 15.5 µM) | 6.25 (≈ 15.5 µM) |
| CC(=O)NC[C@H]1CN(c2ccc(N3C/C(=N\O)C4(CC4)C3)c(F)c2)C(=O)O1 | 12.5 (≈ 33.2 µM) | 25 (≈ 66.4 µM) | 25 (≈ 66.4 µM) | 12.5 (≈ 33.2 µM) | 12.5 (≈ 33.2 µM) | 6.25 (≈ 16.6 µM) | 6.25 (≈ 16.6 µM) | 12.5 (≈ 33.2 µM) | 12.5 (≈ 33.2 µM) | 12.5 (≈ 33.2 µM) | 12.5 (≈ 33.2 µM) | 12.5 (≈ 33.2 µM) | 6.25 (≈ 16.6 µM) | 6.25 (≈ 16.6 µM) | 6.25 (≈ 16.6 µM) | 6.25 (≈ 16.6 µM) | 12.5 (≈ 33.2 µM) |
| CC(=O)NC[C@H]1CN(c2ccc(N3CC(N)C4(CC4)C3)c(F)c2)C(=O)O1 (stereo not given in full) | 6.25 (≈ 17.2 µM) | 6.25 (≈ 17.2 µM) | 6.25 (≈ 17.2 µM) | 6.25 (≈ 17.2 µM) | 6.25 (≈ 17.2 µM) | 6.25 (≈ 17.2 µM) | 6.25 (≈ 17.2 µM) | 6.25 (≈ 17.2 µM) | 6.25 (≈ 17.2 µM) | 12.5 (≈ 34.5 µM) | 6.25 (≈ 17.2 µM) | 12.5 (≈ 34.5 µM) | 6.25 (≈ 17.2 µM) | 6.25 (≈ 17.2 µM) | 6.25 (≈ 17.2 µM) | 6.25 (≈ 17.2 µM) | 12.5 (≈ 34.5 µM) |
| CC(=O)NC[C@H]1CN(c2ccc(N3CC(O)C4(CC4)C3)c(F)c2)C(=O)O1 (stereo not given in full) | 12.5 (≈ 34.4 µM) | 12.5 (≈ 34.4 µM) | 12.5 (≈ 34.4 µM) | 6.25 (≈ 17.2 µM) | 3.12 (≈ 8.59 µM) | 6.25 (≈ 17.2 µM) | 6.25 (≈ 17.2 µM) | 6.25 (≈ 17.2 µM) | 6.25 (≈ 17.2 µM) | 6.25 (≈ 17.2 µM) | 6.25 (≈ 17.2 µM) | 3.12 (≈ 8.59 µM) | 6.25 (≈ 17.2 µM) | 6.25 (≈ 17.2 µM) | 6.25 (≈ 17.2 µM) | 6.25 (≈ 17.2 µM) | 3.12 (≈ 8.59 µM) |
| CC(=O)NC[C@H]1CN(c2ccc(N3CCOCC3)c(F)c2)C(=O)O1 [LINEZOLID] | 3.12 (≈ 9.25 µM) | 3.12 (≈ 9.25 µM) | 1.56 (≈ 4.62 µM) | 1.56 (≈ 4.62 µM) | 0.78 (≈ 2.31 µM) | 1.56 (≈ 4.62 µM) | 1.56 (≈ 4.62 µM) | 1.56 (≈ 4.62 µM) | 1.56 (≈ 4.62 µM) | 1.56 (≈ 4.62 µM) | 1.56 (≈ 4.62 µM) | 1.56 (≈ 4.62 µM) | 1.56 (≈ 4.62 µM) | 1.56 (≈ 4.62 µM) | 1.56 (≈ 4.62 µM) | 1.56 (≈ 4.62 µM) | 1.56 (≈ 4.62 µM) |
| CC(=O)NC[C@H]1CN(c2ccc(N3CC(=O)C4(CC4)C3)c(F)c2)C(=O)O1 | 3.12 (≈ 8.63 µM) | 3.12 (≈ 8.63 µM) | 6.25 (≈ 17.3 µM) | 1.56 (≈ 4.32 µM) | 0.78 (≈ 2.16 µM) | 3.12 (≈ 8.63 µM) | 1.56 (≈ 4.32 µM) | 1.56 (≈ 4.32 µM) | 3.12 (≈ 8.63 µM) | 1.56 (≈ 4.32 µM) | 1.56 (≈ 4.32 µM) | 3.12 (≈ 8.63 µM) | 1.56 (≈ 4.32 µM) | 1.56 (≈ 4.32 µM) | 3.12 (≈ 8.63 µM) | 3.12 (≈ 8.63 µM) | 1.56 (≈ 4.32 µM) |
| CC(=O)NC[C@H]1CN(c2ccc(N3CC(F)C4(CC4)C3)c(F)c2)C(=O)O1 (stereo not given in full) | 3.12 (≈ 8.54 µM) | 3.12 (≈ 8.54 µM) | 1.56 (≈ 4.27 µM) | 0.78 (≈ 2.13 µM) | 1.56 (≈ 4.27 µM) | 1.56 (≈ 4.27 µM) | 0.78 (≈ 2.13 µM) | 0.39 (≈ 1.07 µM) | 0.78 (≈ 2.13 µM) | 1.56 (≈ 4.27 µM) | 1.56 (≈ 4.27 µM) | 1.56 (≈ 4.27 µM) | 1.56 (≈ 4.27 µM) | 3.12 (≈ 8.54 µM) | 0.78 (≈ 2.13 µM) | 0.78 (≈ 2.13 µM) | 1.56 (≈ 4.27 µM) |
